Compound activity from PubChem BioAssay.
An excerpt weighted towards active compounds, which were near 2.8% of everything screened.
NPY Y1 blocker: antagonists of human neuropeptide Y receptor Y1; P25929; HEK293-CNG Y1 cells, membrane potential fluorescence; NPY at EC95, then isoproterenol; inhibition, % at 3.6 µM; 200,000 compounds, 1% hits; AID 1040;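 active means inhibition above the campaign mean inhibition of all tested compounds plus 3 SD, cut at about 20% in these data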
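Benchmarks – high control isoproterenol alone, low control NPY with isoproterenol · Material – HEK293 Y1/CNG channel cell line · Times – dye 3 h, compound 60 min room temperature, stimulation 45 min · Probe or stimulus – NPY (25 nM), isoproterenol (1 µM), Ro 20-1724 (25 µM) · Evaluation – % inhibition of NPY effect · Signal – fluorescence, membrane potential probe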
NPY-Y2 PAM-ag: human NPY-Y2 potentiation or agonism, primary screen; P49146; cells expressing NPY-Y2, potentiator/agonist read-out; activation, % at 3.6 µM; 220,000 compounds, 0.45% hits; AID 1359; in the data active means activation above about 27%;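 further: cells stimulated with NPY near EC25 plus isoproterenol at EC100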
Target sequence (P49146 whole entry, looked up): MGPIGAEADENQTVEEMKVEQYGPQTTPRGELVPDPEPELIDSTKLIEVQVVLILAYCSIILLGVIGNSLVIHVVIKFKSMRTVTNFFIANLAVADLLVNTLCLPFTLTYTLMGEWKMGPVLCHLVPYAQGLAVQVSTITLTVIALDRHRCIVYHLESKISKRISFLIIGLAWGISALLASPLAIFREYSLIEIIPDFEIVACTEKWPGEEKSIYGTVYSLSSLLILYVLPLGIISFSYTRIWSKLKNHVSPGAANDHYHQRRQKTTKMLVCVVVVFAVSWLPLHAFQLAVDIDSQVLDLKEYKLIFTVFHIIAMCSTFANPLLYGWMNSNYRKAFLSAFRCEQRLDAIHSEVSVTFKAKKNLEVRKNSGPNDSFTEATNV
EP2 mod: modulators of human EP2 prostaglandin E2 receptor; P43116; EP2-expressing cells, cAMP HTRF FRET, PGE2 co-stimulation; induction, % at 25 µM; 260,000 compounds, 0.83% hits; AID 940;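 active means compounds whose cAMP rise, as percent of the full-agonist control response, exceeds 60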;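 further: rat C6 glioma line stably carrying human EP2 under a CMV promoter; the protocol text gives 20 µM as final concentration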
EP2 antag: inhibitors of human EP2 prostaglandin E2 receptor. P43116. C6 glioma cells expressing human EP2, cAMP TR-FRET; cells stimulated with saturating PGE2. inhibition, % at 25 µM. 260,000 compounds, 0.52% hits;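 active means percent inhibition above 40 after rounding to a whole number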;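 further: rat C6 glioma host cells with rolipram phosphodiesterase inhibitor present; the protocol text gives 20 µM as final concentration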
NPY-Y1 PAM-ag: potentiates or activates human NPY-Y1 receptor; activation, % at 3.6 µM; AID 1304; P25929; NPY-Y1 expressing cells, potentiator/agonist activation; 220,000 compounds, 0.37% hits; in the data active means activation above about 33%, passing the limit was not always enough;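 further: cells stimulated with NPY at EC10 then isoproterenol at EC100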
NPY Y2 blocker: blocks the human neuropeptide Y Y2 receptor | NPY-Y2 expressing cells, antagonist mode | inhibition, % at 2.7 µM | 140,000 compounds, 0.99% hits; in the data active means inhibition above about 17%
Hits are given with their value; – = inactive; · = no result shown; ! = not confirmed by another sample.

SMILES | NPY Y1 blocker | NPY-Y2 PAM-ag | EP2 mod | EP2 antag | NPY-Y1 PAM-ag | NPY Y2 blocker
O=C(CSc1nc2c(sc3ccccc32)c(=O)n1CCCN1CCCC1)NCc1ccccc1 | – | – | – | – | – | ·
COc1ccc(OCc2n(CC(=O)OC3CC(C)CCC3C(C)C)c3ccccc3[n+]2C)cc1 (centres undefined) | · | – | – | – | – | ·
NC(N)=N[C@@H]1C(O)[C@H](N=C(N)N)[C@@H](O)C(O)[C@H]1O (some centres undefined) | · | · | – | 51 | · | ·
CN(C)Cc1ccc(C(C)(C)C)cc1-c1cc(C(C)(C)C)ccc1CN(C)C | · | · | – | 51 | · | ·
N=c1sc2ccccc2n1-c1ccccc1 | – | – | 61 | – | – | –
CC(C)(C)C(=O)[C@H]([C@@H](c1ccccc1)N1CCOCC1)N1CCOCC1 | · | · | – | 49 | · | ·
CCOC(=O)c1cnc(SC)nc1NCCOC | – | – | – | – | – | ·
Cc1nn(C)cc1S(=O)(=O)Nc1ccc(Oc2ccc(F)cc2)cc1 | · | · | – | – | · | ·
CCOc1ccc(S(=O)(=O)Nc2nc3ccccc3nc2-n2ccc(=NC(=O)c3cccs3)cc2)cc1 | – | – | – | 45 | – | –
CCCC(c1nnnn1C1CCCCC1)N(Cc1ccco1)Cc1cc2cc(C)c(C)cc2[nH]c1=O (centres undefined) | · | · | 72 | – | · | ·
O=C(CCCSc1nc(-c2ccco2)cc(C(F)(F)F)n1)NCCN1CCOCC1 | · | · | – | – | · | ·
Cn1cccc1-c1nc2ccc(NC(=O)c3cccs3)cc2[nH]1 | – | – | – | 48 | – | –
O=C1/C(=C\c2cccnc2)Sc2ccccc21 | – | – | – | – | – | –
CC(=O)Oc1c(/C=C(\C#N)C(N)=O)[nH]c2ccccc12 | – | – | – | 95 | – | –
O=[N+]([O-])c1cccc(/C=C/c2nc3ccc([N+](=O)[O-])cc3[nH]2)c1 | – | – | – | 44 | – | –
CN(C)CCCN=c1c2ccccc2n(C)c2[nH]c(=O)n(C)c(=O)c12 | · | · | – | 46 | · | ·
COC(=O)c1c(NC(=O)CSc2nnc3n2C(C)(C)Cc2ccccc2-3)sc(C(C)=O)c1C | · | · | – | – | · | ·
COc1ccc(NS(=O)(=O)c2cc(NC(=O)CCSc3ccccc3)ccc2OC)cc1 | – | – | – | – | – | –
O=C1CCC(c2ccccc2)=NN1c1nc2ccccc2s1 | · | · | – | 56 | · | ·
CC1=[N+](CC(=O)c2ccc(C)cc2)CCn2c(C)ccc21 | · | · | – | – | · | ·
O=C1C(=Cc2cccnc2)C(=O)c2ccccc21 | · | · | – | 42 | · | ·
CC(C)(C)C1=NN(CC(=O)NCc2ccccn2)C(=O)c2cc3ccccc3n2C1 | · | · | – | – | · | ·
CCc1cc2ccc(OC)cc2nc1SCC(=O)NCCc1ccc(OC)c(OC)c1 | · | · | 74 | – | · | ·
CC1CC(=O)NN=C1c1ccc(N(C)C)c([N+](=O)[O-])c1 (centres undefined) | 78 | – | – | – | – | 94
O=C(Nc1cc(Cl)ccc1N1CCOCC1)c1cc2ccccc2o1 | · | · | 81 | – | · | ·
SMILES | NPY Y1 blocker | NPY-Y2 PAM-ag | EP2 mod | EP2 antag | NPY-Y1 PAM-ag | NPY Y2 blocker
COc1c(Cl)cc(Cl)cc1CNCCNCC(C)O (centres undefined) | – | – | – | · | – | –
O=C(Nc1ccc(Cl)cc1C(=O)Nc1ccc(Br)cn1)c1ccco1 | 21 | – | – | – | – | 31
Cc1c(CN(CCN2CCOCC2)Cc2cccnc2)cnn1Cc1ccccc1 | · | · | – | – | · | ·
COc1ccc(CN(Cc2cccn2C)S(=O)(=O)c2ccccc2)cc1 | · | – | 69 | – | – | ·
O=C(c1cccs1)N1N=C(c2ccccc2)CC1c1ccccc1O (centres undefined) | – | – | – | – | – | ·
COc1ccc(CCN(C(=S)Nc2ccccc2)C2CC(=O)N(c3ccccc3)C2=O)cc1 (centres undefined) | – | 37 | – | – | – | –
COc1ccc(C(=O)Nc2cccc(C)c2)cc1S(=O)(=O)N1CCOCC1 | – | – | – | – | – | –
O=C(C1CCCO1)N1CCC(O)(c2ccccn2)CC1 (centres undefined) | · | · | – | – | · | ·
Cc1c(NS(=O)(=O)c2cccc(C(=O)NCc3ccccc3)c2)c(=O)n(-c2ccccc2)n1C | – | – | – | · | – | –
